# An excerpt weighted towards active compounds, which were near 3.2% of everything screened.
# 14-3-3 Bad inh – inhibitors of 14-3-3 zeta/Bad binding, primary screen, biochemical, TR-FRET, bovine 14-3-3 zeta | TR-FRET 14-3-3zeta/Dy647-pBad peptide displacement, 1 h | AID 781, 2007 | 220,000 compounds, 0.71% hits | inhibition, % at 21.7 µM | 14-3-3 protein zeta/delta (Bos taurus), P63103;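 active means inhibition above about 70%, limit read from the data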;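 further: 0% = full 14-3-3 plus peptide FRET controls and 100% = background without 14-3-3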
# Hck Nef HTS – inhibitors of Nef-activated human Hck kinase, primary screen, biochemical, Z-Lyte FRET, 384-well, Hck-YEEI. Tyrosine-protein kinase HCK (Homo sapiens), P08631. Recombinant Hck-YEEI plus Nef, Z-Lyte FRET kinase assay. inhibition, % at 20 µM. 220,000 compounds, 0.68% hits. AID 463187, 2010;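 active means Hck-Nef kinase inhibition above about 50%, limit read from the data; inactive means inhibition below that limit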;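 further: 0% = DMSO with Hck plus Nef and 100% = Hck alone without Nef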
# Target sequence (P08631 whole entry, looked up): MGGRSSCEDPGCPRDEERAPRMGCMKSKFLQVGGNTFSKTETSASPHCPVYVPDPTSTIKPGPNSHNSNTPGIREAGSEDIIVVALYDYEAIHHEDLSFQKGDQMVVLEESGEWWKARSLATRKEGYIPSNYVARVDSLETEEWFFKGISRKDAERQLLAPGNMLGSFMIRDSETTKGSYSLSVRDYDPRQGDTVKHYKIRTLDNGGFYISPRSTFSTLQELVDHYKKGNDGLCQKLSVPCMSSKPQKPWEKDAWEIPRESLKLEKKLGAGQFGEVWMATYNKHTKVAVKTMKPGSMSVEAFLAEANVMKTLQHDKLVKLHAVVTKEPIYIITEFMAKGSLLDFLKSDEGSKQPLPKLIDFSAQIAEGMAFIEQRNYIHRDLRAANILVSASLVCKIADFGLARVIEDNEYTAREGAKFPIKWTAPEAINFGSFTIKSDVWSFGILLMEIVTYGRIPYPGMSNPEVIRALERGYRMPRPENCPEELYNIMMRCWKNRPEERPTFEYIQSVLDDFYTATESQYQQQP
# Bim-Mcl-1 – inhibitors of Bim peptide binding to Mcl-1, primary screen, biochemical, bead-based flow cytometry, multiplex; Induced myeloid leukemia cell differentiation protein Mcl-1 (Homo sapiens), Q07820; 190,000 compounds, 0.1% hits; Bim peptide-Mcl-1 binding; inhibition, % at 10 µM; in the data active means inhibition above about 40%;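 further: 0% = no compound tracer wells and 100% = peptide blocker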
# Mcl1 Bid PPI – Mcl-1/Bid binding inhibitors, primary screen, biochemical, TR-FRET, 1536-well. inhibition, % at 21.7 µM. 220,000 compounds, 0.97% hits. Induced myeloid leukemia cell differentiation protein Mcl-1 (Homo sapiens), Q07820. TR-FRET Mcl-1/Bid-Dy647 peptide binding;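 active means compounds that cut the binding signal by more than half at the single screening dose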;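 further: His-tagged Mcl-1 with europium anti-His antibody binding Bid BH3 peptide; 0% = Mcl-1 plus peptide wells and 100% = peptide-only wells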
# Mcl1 Noxa PPI – Mcl-1/Noxa binding inhibitors, primary screen, biochemical, TR-FRET, 1536-well. Induced myeloid leukemia cell differentiation protein Mcl-1 (Homo sapiens), Q07820. TR-FRET Mcl-1/Noxa peptide binding, 2 h. inhibition, % at 21.7 µM. 220,000 compounds, 1.5% hits;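 active means compounds that cut the protein-peptide binding signal by more than 50% relative to plate controls in a single-dose test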;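 further: His-tagged Mcl-1 with rhodamine Noxa BH3 peptide and terbium anti-His antibody; 0% = Mcl-1 plus Noxa peptide wells and 100% = peptide-only wells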
# Calb biofilm kill – clotrimazole potentiators killing C. albicans biofilm, primary screen, 4-compound mixtures. AID 1242, 2008. C. albicans biofilm persisters + clotrimazole, fluorescence viability; primary screen in compound mixtures of four per well. 120,000 compounds, 0.02% hits. inhibition, % at 7.6 µM;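 active means inhibition above 30.3% in the primary screen of four-compound pools, then above 30% when the compound was retested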;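 further: compounds exposed to preformed 24 h biofilms for 48 h; 0% = untreated biofilm control and 100% = clotrimazole plus chlorhexidine kill blank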
#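 System: C. albicans CAF4-2 wild-type biofilms; Medium: RPMI/MOPS medium, pH 7.0; Reagent: Clotrimazole, 50 µg/mL; Times: biofilm formation 24 h, compound exposure 48 h, 37 °C; Detection: 2-h Alamar Blue fluorescence, 535/590 nm excitation/emission; Evaluation: percent inhibition of biofilm viability.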
# * = called active by the depositor; . = no result shown; [ ] = another dose, or the depositor's remark.
SMILES,14-3-3 Bad inh,Hck Nef HTS,Bim-Mcl-1,Mcl1 Bid PPI,Mcl1 Noxa PPI,Calb biofilm kill
CCSc1ccccc1C(=O)NCc1ccc(S(N)(=O)=O)cc1,-0.1,3.6,-3.0,-4.9,52.5*,.
Nc1ccccc1N=c1ssnc1Cl,25.4,18.6,-7.0,-20.0,54.0*,2.6
O=C(NCCCN1CCCC1=O)c1ccc2c(c1)OCO2,0.1,-0.8,0.0,61.9*,4.5,.
CC(=O)Nc1ccc(Nc2cc(C(C)C)nc3c(-c4ccccc4)c(C)nn23)cc1,3.1,15.0,.,-0.7,8.9,12.8
Cn1c(-c2cccc(Br)c2)n[nH]c1=O,-3.3,-5.7,0.0,-10.3,15.8,5.3
Cn1c(SCc2ccccc2)nnc1-c1ccc2nonc2c1,-8.8,14.3,.,-11.7,13.0,21.6
COc1ccc(OC)c(Nc2ncnc3sc(-c4ccccc4)cc23)c1,80.2*[fluorescence artefact?],3.0,-4.0,-4.4,7.3,21.5
Cc1n[nH]c(=S)c2nn(-c3ccccc3)c(C)c12,-9.0,0.0,0.0,70.1*,14.5,.
CC1=NN(c2ccc(Br)cc2)C(=O)/C1=C/c1cccs1,.,-1.8,5.0,.,.,.
S=c1nc(-c2sccc2OCc2ccc(Cl)cc2Cl)[nH][nH]1,-7.4,-45.7,-1.0,-39.3,11.5,9.0
O=C(Nc1ccccn1)c1ccc([N+](=O)[O-])cc1Cl,3.9,1.3,-3.0,94.2*,2.5,15.4
Cc1nc(-c2ccccc2)sc1C(=O)CSc1ccc(Br)cc1,-1.4,1.4,-2.0,-2.3,-14.9,.
O=C(NCCN1CCOCC1)c1ccc2c(c1)N(Cc1ccccc1F)C(=O)c1ccccc1S2,-18.8,6.0,0.0,-11.7,8.8,14.7
CCCCC(=O)Nc1ccc2oc(-c3cccnc3)nc2c1,.,1.3,4.0,.,.,.
Cc1ccccc1C(=O)Nc1cccc(-c2ccc3nncn3n2)c1,3.9,19.3,3.0,-4.9,3.5,8.8
Cc1cccc2cc(CN(Cc3ccc(F)cc3)C(=O)N3CCOCC3)c(=O)[nH]c12,6.3,6.3,-4.0,0.4,-11.7,12.6
NNC(=O)c1oc2nc(-c3ccco3)cc(-c3ccco3)c2c1N,-6.8,-11.5,.,-105.0,61.6*,6.8
CN(C)S(=O)(=O)c1cc(S(=O)(=O)N(C)C)c(Cl)cc1N,19.4,0.2,2.0,70.4*,28.2,.
CC(C)OCCCN1C=C2C(=O)C(C)(OC(=O)CCc3ccccc3)C(=O)C=C2C=C1c1ccc(C#N)cc1 (stereo not drawn),-6.9,24.4,.,-65.9,-2.4,16.6
Cc1ccc(S(=O)(=O)c2c(C)cc(C)nc2Cl)c(C)c1,5.3,1.8,-5.0,-4.3,0.4,.
COc1ccc([N+](=O)[O-])cc1NC(=O)C(C)OC(=O)c1cccnc1 (stereo not drawn),11.8,20.9,1.0,11.8,1.5,13.0
O=S(=O)(Nc1ccc2nc(-c3ccc(Br)o3)[nH]c2c1)c1ccccc1,-7.1,2.3,-1.0,-29.8,52.1*,.
COC(=O)c1c(C)[nH]c(C)c1-c1ccccc1,80.5*[fluorescence artefact?],2.0,-4.0,-20.9,3.6,.
CC1(C)CC(=O)CC(=NCC(=O)O)C1,7.7,0.3,0.0,-6.6,65.6*,.
O=C(NC(=S)Nc1ccc2oc(-c3cccnc3)nc2c1)c1cccc(Cl)c1,81.0*,1.4,2.0,34.9,8.4,.
SMILES,14-3-3 Bad inh,Hck Nef HTS,Bim-Mcl-1,Mcl1 Bid PPI,Mcl1 Noxa PPI,Calb biofilm kill
Cc1cc(=O)[nH]c(N/N=C/C2=C(N3CCOCC3)C(=C\c3ccc(Cl)cc3)/CC2)n1,16.6,1.2,-3.0,31.8,55.7*,17.6
CS(=O)(=O)c1ccc2c(c1)sc1nc(=O)c(/C=C3/C=CC(=O)C(O)=C3)c(N)n12,60.1,-78.5,.,5.7,90.3*,20.8
CC(C)(C)n1nnnc1C(c1cccnc1)N1CCN(c2cccc(C(F)(F)F)c2)CC1 (stereo not drawn),57.9,-4.3,11.0,58.0*,30.6,8.3
O=C(Cn1c(-c2ccccc2)noc1=O)N1CCC(Cc2ccccc2)CC1,-3.4,-11.3,40.0*,10.4,14.9,14.7
Cc1cc(Cl)ccc1N1C(=O)CC(NNC(=O)c2cccnc2)C1=O (stereo not drawn),-10.2,4.8,-1.0,-24.4,11.4,2.9
CCCSC1=N/C(=C\C=C\c2ccco2)C(=O)S1,-0.9,32.3,0.0,4.8,76.5*,.
CC1CCCCC1NC(=O)c1ccc2c(c1)[nH]c(=O)n2C1CCCC1 (stereo not drawn),-2.3,1.7,-4.0,7.5,81.6*,.
Cc1ccc(Nc2cnn(C34CC5CC(CC(CC(=O)O)(C5)C3)C4)c(=O)c2Cl)c(Cl)c1,-10.9,17.8,0.0,3.6,16.9,21.0
COc1ccc(C(CC(=O)N2CCOCC2)c2c(OC)cc(OC)c3c(-c4ccccc4)cc(=O)oc23)cc1 (stereo not drawn),27.4,17.1,.,-18.3,53.9*,19.9
O=C(CSc1c2c(nc3ccccc13)CCCC2)NCc1ccco1,-4.3,24.3,0.0,-5.4,10.9,10.2
CCn1c(=O)c2c(nc3n2CCN3c2ccccc2)n(C)c1=O,0.0,9.0,6.0,-17.9,10.9,17.1
CC(C)c1c(Cl)c(O)c(-c2ccccc2)c(=O)n1-c1ccc(F)cc1,88.0*,10.0,-1.0,57.1*,31.3,-0.2
COc1ccc(OC)c(Nc2nc(-c3cccc([N+](=O)[O-])c3)nc3ccccc23)c1,12.6,24.4,0.0,70.0*,38.1,.
O=C(c1cc(C(=O)N2CCOCC2)c2nc3ccccc3n2c1)c1cc(Cl)cc(Cl)c1O,-0.5,-2.7,.,-32.8,27.2,7.2
Cc1ccc(NC(=O)Cn2cccc2)cc1C,-2.8,0.1,0.0,-28.1,-7.5,.
CCOc1cc(/C=N/NC(=O)Nc2ccccc2)ccc1O,-1.3,30.8,5.0,-56.2,24.5,16.3
CCCCN(CC)CCCNC(=O)c1cn(CC)c2ccc(S(=O)(=O)N3CCc4ccccc4C3)cc2c1=O,1.2,22.1,-1.0,8.6,29.5,4.0
COc1ccc(/C=C2\C(=O)N(c3nc(-c4ccc(Br)cc4)cs3)N=C2c2ccccc2)cc1,.,11.2,.,.,.,.
CCC1C(=O)NCCN1Cc1nc(-c2ccc(C)s2)oc1C (stereo not drawn),-5.8,28.8,-1.0,-22.9,-12.4,26.1
O=C(c1cccc(F)c1)N1CCN(CC2CC3C=CC2C3)CC1 (stereo not drawn),48.7,0.4,-1.0,28.8,8.2,.
CCN1CCN(CCNC(=O)c2ccc(/C=C3/Sc4ccccc4N(Cc4ccccc4C)C3=O)cc2)CC1,70.3*,-5.7,-7.0,-7.3,31.1,16.7
COc1cccc(CNc2nc3ccc(C)cc3n3cnnc23)c1,2.5,25.6,.,97.8*,-16.9,19.2
Cc1ccc(NC(=O)CSc2nnc(-c3ccco3)c(-c3ccco3)n2)cc1,-5.7,10.2,2.0,2.3,90.2*,.
O=C(OCc1ccccc1)/C(=C/c1ccc(Cl)cc1)NC(=O)c1ccccc1Cl,80.1*,0.1,-1.0,-6.0,0.1,.

# Compound activity deposited in PubChem by several laboratories.
